From PubChem BioAssay AID623899 (Broad Institute, 2012)
“And” between values parts separate entries of the source, which are not always exact repeats. Equal values may be shown once. The source made the active and inactive calls.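 How the source made its calls: active means falling signal with AC50 at or below twice the highest valid dose tested for that sample; inconclusive means flat curve at 30 to 70% inhibition, or unreliable fit; inactive means the rest.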

system: not listed separately; experiment: C. albicans growth inhibitors tested alone, no fluconazole – CaCi-2 strain, dry powder, plate reader, set 2, dose response (AID 623899); conditions: C. albicans CaCi-2 growth, Alamar Blue fluorescence, 48 h; at 26 µM (top of the series)
In short: (§1)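 System: fluconazole-resistant C. albicans strain CaCi-2 / Input: inoculum OD600 0.00015 / Dosing: dose-response series of pinned test compound / Timing: compound exposure 48 h, 37 °C, humidified, static, then dye 2 h / Measured by: Alamar Blue fluorescence, read 2 h after dye addition / Controls: amphotericin 10 µM as positive control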

Row | Compound | activity change, negative = inhibition
1 | CCOC(=O)N1C(=S)NC(=O)C12CCCCC2 | 6.84% (inactive)
2 | Cc1ccc(N2C(=O)N(C)C(=O)C23CCCCC3)cc1 | 8.26% (inactive)
3 | Cc1ccc(N2C(=O)NC(=O)C23CCCCC3)cc1 | 14.7% (inactive)
4 | CCOC(=O)N1C(=O)C(C)(C)N(c2ccc(C)cc2)C1=S | 17.8% (inactive)
5 | Cc1ccc(N2C(=S)N(C(=O)Oc3ccccc3)C(=O)C23CCCCC3)cc1 | 9.01% (inactive)
6 | CCCC(=O)N1C(=O)C2(CCCCC2)N(c2ccc(C)cc2)C1=S | 15.2% (inactive)
7 | CCCCN1C(=O)N(c2ccc(C)cc2)C2(CCCCC2)C1=O | 9.77% (inactive)
8 | CCOC(=O)N1C(=O)C2(CCCCC2)N(c2ccc(C(C)C)cc2)C1=S | -19.6% (inactive)
9 | Cc1ccc(N2C(=O)C3(CCCCC3)NC2=S)cc1 | 9.21% (inactive)
10 | Cc1ccc(N2C(=S)NC(=O)C23CCC3)cc1 | -14.6% (inactive)
11 | CCOC(=O)N1C(=O)C2(CCCCC2)N(C(C)C)C1=S | -20% (inactive)
12 | CCOC(=O)N1C(=O)C2(CCC2)N(c2ccc(C)cc2)C1=S | 18% (inactive)
13 | O=C1NC(=S)NC12CCCCC2 | 4.86% (inactive)
14 | Cc1ccc(N2C(=S)NC(=O)C2(C)C)cc1 | 2.43% (inactive)
15 | CCOC(=O)N1C(=O)N(c2ccc(C)cc2)C2(CCCCC2)C1=O | -28.5% (inactive)
16 | Cc1ccc(N2C(=S)N(C(=O)OCc3ccccc3)C(=O)C23CCCCC3)cc1 | 1.35% (inactive)
17 | Cc1ccc(N2C(=S)NC(=O)C23CCOCC3)cc1 | -17.4% (inactive)
18 | Cc1ccc(N2CC(=O)NC2=S)cc1 | -6.22% (inactive)
19 | CC(C)N1C(=S)NC(=O)C12CCCCC2 | -4.41% (inactive)
20 | Cc1ccc(N2C(=S)N(C)C(=O)C23CCCCC3)cc1 | -8.14% (inactive) and -15.3% (inactive)
21 | Cc1ccc(N2C(=S)NC(=O)C23CCCC3)cc1 | 7.79% (inactive)
22 | Cc1ccc(N2CC(=O)NC2=O)cc1 | -7.46% (inactive)
23 | O=C1NC(=S)N(Cc2ccccc2)C12CCCCC2 | 0.564% (inactive)
24 | O=C1NC(=S)N(c2ccc(F)cc2)C12CCCCC2 | -13.4% (inactive)
25 | CCOC(=O)N1C(=S)N(c2ccc(C)cc2)C(=O)C12CCCCC2 | 6.88% (inactive)
26 | Cc1ccc(N2C(=S)N(S(C)(=O)=O)C(=O)C23CCCCC3)cc1 | 8.47% (inactive)
27 | Cc1ccc(N2C(=O)C(=O)NC2=S)cc1 | 9.23% (inactive)
28 | CCOC(=O)N1C(=S)N(c2ccc(C)cc2)C2(CCCCC2)C1=NCc1ccccc1 | 3.84% (inactive)
29 | CCOC(=O)N1C(=O)C2(CCCCC2)NC1=S | 0.477% (inactive)

system: C. albicans CaCi-2 growth, Alamar Blue fluorescence, 48 h; experiment: as above; conditions: not given
In short: as §1

Row | Compound | AC50
30 | CCOC(=O)N1C(=O)C2(CCCCC2)N(c2ccccc2)C1=S | 148 nM
31 | CCCCN1C(=O)C2(CCCCC2)N(c2ccc(C)cc2)C1=S | > 52000 nM (inactive)
32 | CCOC(=O)N1C(=O)C2(CCOCC2)N(c2ccc(C)cc2)C1=S | 20600 nM
33 | CCCc1ccc(N2C(=S)N(C(=O)OCC)C(=O)C23CCCCC3)cc1 | 6910 nM
34 | CCCOC(=O)N1C(=O)C2(CCCCC2)N(c2ccc(C)cc2)C1=S | 5900 nM
35 | CCOC(=O)N1C(=O)C2(CCCCC2)N(Cc2ccccc2)C1=S | 3760 nM
36 | CCOC(=O)N1C(=O)C2(CCCCC2)N(c2ccc(C)cc2)C1=S | 359 nM and 303 nM
37 | CCOC(=O)N1C(=O)C2(CCCCC2)N(c2ccc(F)cc2)C1=S | < 100 nM
38 | Cc1ccc(N2C(=S)N(C(=O)OC(C)C)C(=O)C23CCCCC3)cc1 | 8740 nM
39 | CCOC(=O)N1C(=O)C2(CCCCC2)N(c2ccc(Cl)cc2)C1=S | < 100 nM
40 | CCOC(=O)N1C(=O)C2(CCCCC2)N(c2ccc(C(F)(F)F)cc2)C1=S | 841 nM
41 | CCOC(=O)N1C(=O)C2(CCCCC2)N(c2ccccc2C)C1=S | 1200 nM
42 | COC(=O)N1C(=O)C2(CCCCC2)N(c2ccc(C)cc2)C1=S | 1890 nM
43 | CCOC(=O)N1C(=O)C2(CCCCC2)N(c2ccc(C#N)cc2)C1=S | < 100 nM
44 | O=C1NC(=S)N(c2ccccc2)C12CCCCC2 | > 52000 nM (inactive)
45 | CCOC(=O)N1C(=O)C2(CCCCC2)N(c2cccc(C)c2)C1=S | 189 nM
46 | CCOC(=O)N1C(=O)C2(CCCC2)N(c2ccc(C)cc2)C1=S | 9790 nM
47 | Cc1ccc(N2C(=S)NC(=O)C23CCCCC3)cc1 | > 52000 nM (inactive)
48 | CC1/C=C/C=C\C=C\C=C\C=C\C=C\C=C\C(O[C@H]2OC(C)C(O)C(N)C2O)CC2OC(O)(CC(O)CC(O)C(O)CCC(O)CC(O)CC(=O)OC(C)C(C)C1O)CC(O)C2C(=O)O (stereo partly specified) | < 10 nM
49 | CCOC(=O)N1C(=O)C2(CCCCC2)N(c2ccc(CC)cc2)C1=S | 1900 nM
50 | CCOC(=O)N1C(=O)C2(CCCCC2)N(c2ccc(OC)cc2)C1=S | 1780 nM
51 | CCCCN1C(=O)N(c2ccc(C)cc2)C2(CCCCC2)C1=S | > 52000 nM (inactive)
